The values that follow come from ChEMBL document CHEMBL1629555, “Antimalarial activity of phenylthiazolyl-bearing hydroxamate-based histone deacetylase inhibitors” (Antimicrob Agents Chemother, 2008).

For data set [1], the system named is Plasmodium falciparum. The experiment in a line: Antimalarial activity against drug-resistant Plasmodium falciparum TM91C235. The class given is functional, organism-based.
Data set [2] has as its system Plasmodium falciparum. In words: Antimalarial activity against drug-resistant Plasmodium falciparum TM90C2A. Type of data set: functional, organism-based.
Data set [3] relates to Plasmodium falciparum. In words: Antimalarial activity against drug-resistant Plasmodium falciparum D6 infected in Aotus lemurinus lemurinus monkey. The class given is functional, organism-based.
Data set [4] concerns Plasmodium falciparum. In words: Antimalarial activity against drug-resistant Plasmodium falciparum W2. Type of data set: functional, organism-based.
Data set [5] is described as follows: Cytotoxicity against african green monkey Vero cells by MTT assay. Type of data set: cell-based. As to conditions: chlorocebus sabaeus, read-out: LC50 (the source's name).
Data set [6] in a line: Cytotoxicity against mouse RAW264.7 cells by MTT assay. The class given is cell-based. As to conditions: read-out: LD50 (the source's name). The essentials:
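LC50 in RAW macrophages was determined by MTT assay, given as the mean of 2–4 experiments with range. Selectivity index = RAW LC50 / lowest P. falciparum IC50.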

A short description of data set [7]: Selectivity index, ratio of LC50 for mouse RAW264.7 cells to IC50 for Plasmodium falciparum. As to conditions: RAW264.7 cells.
In data set [8] the test system is Plasmodium falciparum. The experiment in a line: Antimalarial activity against Plasmodium falciparum infected in mouse RAW264.7 cells. Type of data set: functional, organism-based.
The test system of data set [9] is Plasmodium falciparum. The experiment in a line: Antimicrobial activity against Plasmodium falciparum. The class given is functional. The essentials: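 Labeled-hypoxanthine growth inhibition assay against strains W2, D6, TM91C235 and TM90C2A, reporting IC50. Values are single determinations, or the mean of duplicates for some compounds against D6, W2 and C235. Mefloquine and chloroquine served as assay-validity controls.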

Data set [10] deals with Plasmodium falciparum. The experiment in a line: Antimalarial activity against Plasmodium falciparum infected mouse assessed as reduction in parasitemia at 50 mg/kg, ip. The class given is functional, organism-based. On the set-up: dose 50 mg/kg.
Data set [11] has as its target T1, Histone deacetylase (Plasmodium falciparum 3D7) (UniProt Q7K6A1).
T1 sequence (whole entry): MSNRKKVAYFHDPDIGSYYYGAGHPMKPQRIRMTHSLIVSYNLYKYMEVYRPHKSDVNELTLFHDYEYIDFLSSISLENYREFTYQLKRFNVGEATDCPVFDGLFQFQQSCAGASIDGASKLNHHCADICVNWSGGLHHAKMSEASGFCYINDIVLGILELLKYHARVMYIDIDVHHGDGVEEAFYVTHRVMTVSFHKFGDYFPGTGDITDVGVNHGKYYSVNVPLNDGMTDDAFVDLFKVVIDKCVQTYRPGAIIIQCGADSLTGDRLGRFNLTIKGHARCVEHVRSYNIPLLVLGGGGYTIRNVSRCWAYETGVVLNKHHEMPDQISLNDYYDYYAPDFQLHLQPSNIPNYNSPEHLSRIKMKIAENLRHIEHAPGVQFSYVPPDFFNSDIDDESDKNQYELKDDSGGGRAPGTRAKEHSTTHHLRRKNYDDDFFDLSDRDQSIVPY
The experiment in a line: Inhibition of Plasmodium falciparum 3D7 histone deacetylase infected in human erythrocytes assessed as alteration of histone H3 acetylation at 1.8 to 1000 nM after 3.5 hrs by SDS-PAGE. Type of data set: cell-based. The procedure, abridged: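 About 3 × 10^9 late-trophozoite 3D7-infected erythrocytes were incubated with compound or DMSO vehicle for 3.5 h at 37°C, with an untreated sample taken at the start. Histones (about 6 × 10^8 parasites per lane) were run on SDS–15% PAGE, with silver stain as the loading check. Western blots were probed with anti-(tetra)acetyl-H4 and anti-(di)acetyl-H3 antisera (1:2,000) and read by ECL.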

Data set [12] relates to Plasmodium falciparum. The experiment in a line: Antimalarial activity against Plasmodium falciparum at 1 nM after 48 hrs. The class given is functional, organism-based. The procedure, abridged:
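P. falciparum-infected erythrocytes were exposed to 1 nM for 3.5 h, then washed and returned to culture. Growth was scored 48 h later relative to matched untreated controls.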

The subject of data set [13] is Mus musculus. In words: AUC in ICR mouse at 50 mg/kg/day, sc assessed as metabolite W308393 level by LC/MS analysis. The class given is ADME, organism-based, Plasma. On the set-up: route subcutaneous. Particulars: in vivo. The procedure, abridged: (§1)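 Male ICR mice, 8 weeks old, got one 50 mg/kg dose either orally or subcutaneously, with three groups of six mice per route. One mouse per group was killed at 15, 30 and 60 min and at 3, 6 and 24 h. Plasma was deproteinized with 2 volumes of acetonitrile and analysed by LC-MS/MS on a C18 column against 0–500 ng/ml standards, with parent and acid metabolite measured in the same sample. Each six-mouse group was treated as one "animal" and fitted to a two-compartment model. AUC was taken by the linear trapezoidal rule extrapolated to infinity, and Cmax and Tmax were read per "animal".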

Data set [14] deals with Mus musculus. The experiment in a line: AUC in ICR mouse at 50 mg/kg/day, po assessed as metabolite W308393 level by LC/MS analysis. The class given is ADME, organism-based, Plasma. On the set-up: route oral. As to conditions: in vivo. The essentials: as §1
The target in data set [15] is T1, Histone deacetylase (Plasmodium falciparum 3D7). The experiment in a line: Inhibition of Plasmodium falciparum 3D7 histone deacetylase infected in human erythrocytes assessed as alteration of histone H3 acetylation at 100 nM after 3.5 hrs by SDS-PAGE. The class given is cell-based. The procedure, abridged:
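About 3 × 10^9 erythrocytes infected with late-trophozoite P. falciparum 3D7 were exposed to compound or to DMSO vehicle for 3.5 h at 37°C, and an untreated sample was taken at the start. Histones were extracted, about 6 × 10^8 parasites were loaded per lane on SDS–15% PAGE, and loading was checked by silver stain. Western blots were probed with anti-tetraacetyl-H4 and anti-diacetyl-H3 antisera and detected by ECL.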

SMILES strings stand for the structures. In brackets after ≈: the same amount, converted by molar mass. Activity calls are given as the source filed them. The rule behind the calls is not given here.

Take `CN(C)c1cccc(-c2csc(NC(=O)CCCCCCC(=O)NO)n2)c1`: the IC50 with Plasmodium falciparum [1] was 60.8 nM; in the data set with Plasmodium falciparum [2], 18.5 nM; in the data set on Plasmodium falciparum [3], 30.5 nM; with Plasmodium falciparum [4] it was 35.7 nM.
On to `COc1ccc(-c2csc(NC(=O)CCCCCCC(=O)NO)n2)cc1N`, for which the IC50 was determined as 1 nM in the data set with Plasmodium falciparum [1]; 1 nM with Plasmodium falciparum [2]; 0.9 nM in the data set on Plasmodium falciparum [3]; 1.2 nM in the data set on Plasmodium falciparum [4]; 0.9 nM with Plasmodium falciparum [8]. Moreover, the CC50 in data set [5] was determined as 950 nM; in data set [6], 3200 nM. Moreover, the selectivity ratio in data set [7] turned out to be 3560.
For the compound `[N-]=[N+]=Nc1cccc(-c2csc(NC(=O)CCCCCCC(=O)NO)n2)c1`, the IC50 turned out to be 19.3 nM in the data set on Plasmodium falciparum [1], 8.8 nM in the data set with Plasmodium falciparum [2], 9.7 nM in the data set on Plasmodium falciparum [3] and 17.8 nM in the data set with Plasmodium falciparum [4].
On the same counts, the results for `Cc1sc(NC(=O)CCCCCCC(=O)NO)nc1-c1cccc(N)c1` are 6.1 nM, 4 nM, 8 nM and 7.2 nM.
On the same counts, the results for `Nc1cccc(-c2csc(NC(=O)CCCCCC(=O)NO)n2)c1` are 94.3 nM, 34.4 nM, 12.7 nM and 15.8 nM.
On the same counts, the results for `O=C(CCCCCCC(=O)Nc1nc(-c2cccc(O)c2)cs1)NO` are 1.7 nM, 1.6 nM, 2.7 nM and 2.7 nM.
In the case of `CN(CCO)c1ccc(-c2csc(NC(=O)CCCCCCC(=O)NO)n2)cc1N`, the IC50 in the data set with Plasmodium falciparum [1] was found to be 1 nM; with Plasmodium falciparum [2], 0.9 nM; in the data set with Plasmodium falciparum [3] it was 0.8 nM; in the data set with Plasmodium falciparum [4], 1 nM; with Plasmodium falciparum [8] it was 0.81 nM. The CC50 in [5] was found to be 950 nM; in [6] it was 540 nM. The selectivity ratio in data set [7] worked out at 670.
On to `O=C(CCCCCCC(=O)Nc1nc(-c2ccc3ccccc3c2)cs1)NO`, for which the IC50 turned out to be 3.1 nM with Plasmodium falciparum [1], 5.9 nM in the data set with Plasmodium falciparum [2], 3.3 nM in the data set on Plasmodium falciparum [3] and 6.4 nM in the data set with Plasmodium falciparum [4].
Consider `Nc1cc(-c2csc(NC(=O)CCCCCCC(=O)NO)n2)ccc1Cl`, for which the IC50 stood at 1.4 nM in the data set with Plasmodium falciparum [1], 1.6 nM in the data set on Plasmodium falciparum [2], 1.7 nM in the data set on Plasmodium falciparum [3] and 1.7 nM in the data set on Plasmodium falciparum [4].
For the compound `Cc1cccc(-c2csc(NC(=O)CCCCCCC(=O)NO)n2)c1`, the IC50 with Plasmodium falciparum [1] is 3.6 nM; in the data set with Plasmodium falciparum [2], 6 nM; in the data set on Plasmodium falciparum [3], 3.9 nM; with Plasmodium falciparum [4], 7.5 nM.
As for `O=C(CCCCCCC(=O)Nc1nc(-c2cccc(F)c2)cs1)NO`, the IC50 with Plasmodium falciparum [1] was found to be 15.8 nM; in the data set on Plasmodium falciparum [2] it was 7.7 nM; in the data set with Plasmodium falciparum [3], 11.8 nM; in the data set with Plasmodium falciparum [4], 14.2 nM.
Turning to `CCC(=O)CCCCC[C@@H]1NC(=O)[C@H]2CCCCN2C(=O)[C@H]([C@@H](C)CC)NC(=O)[C@H](Cc2cn(OC)c3ccccc23)NC1=O` [APICIDIN], in the data set on Plasmodium falciparum [9], the lowest concentration to inhibit growth (MIC) was 0.125 µg/mL (≈ 0.2 µM). Further, the result with Plasmodium falciparum [10] was Active.
In the case of `COc1cccc(-c2csc(NC(=O)CCCCCCC(=O)NO)n2)c1`, the IC50 with Plasmodium falciparum [1] is 6.2 nM; in the data set on Plasmodium falciparum [2], 10.3 nM; in the data set with Plasmodium falciparum [3], 14.9 nM; with Plasmodium falciparum [4], 11.3 nM.
As to `C[C@@H]1CC[C@H]2[C@@H](C)C(=O)O[C@@H]3O[C@@]4(C)CC[C@@H]1[C@]32OO4`, the inhibition entry in data set [11] was “inactive”. Besides, in the data set with Plasmodium falciparum [12], the result was Active.
As for `Nc1cccc(-c2cc(C(=O)NCCCCCCC(=O)NO)no2)c1`, the IC50 amounted to 42.2 nM with Plasmodium falciparum [1], 28 nM with Plasmodium falciparum [2], 33.2 nM with Plasmodium falciparum [3] and 69.8 nM with Plasmodium falciparum [4].
`Nc1cccc(-c2csc(NC(=O)CCCCCCC(=O)O)n2)c1`: the AUC in the data set with Mus musculus [13] came out at 400 ng·h/mL; with Mus musculus [14], 478 ng·h/mL. Also, the IC50 was greater than 1400 nM in the data set on Plasmodium falciparum [1], 1400 nM with Plasmodium falciparum [2], greater than 1400 nM in the data set on Plasmodium falciparum [3] and greater than 1400 nM in the data set with Plasmodium falciparum [4].
Consider `Nc1ccccc1-c1csc(NC(=O)CCCCCCC(=O)NO)n1`, for which the IC50 was 41.9 nM with Plasmodium falciparum [1], 30.3 nM in the data set with Plasmodium falciparum [2], 34.2 nM in the data set on Plasmodium falciparum [3] and 38.7 nM in the data set on Plasmodium falciparum [4].
For `Nc1cccc(-c2csc(NC(=O)CCCCc3cc(C(=O)NO)no3)n2)c1` the same measures were 150 nM, 79.7 nM, 58.5 nM and 72.1 nM.
Regarding `O=C(CCCCCCC(=O)Nc1ccccc1)NO` [VORINOSTAT], the CC50 in [5] was found to be 950 nM; in data set [6], 2200 nM.
In the case of `Nc1cccc(-c2csc(C(=O)NCCCCCCC(=O)NO)n2)c1`, the IC50 in the data set with Plasmodium falciparum [1] was found to be 170 nM; with Plasmodium falciparum [2] it was 60.7 nM; in the data set with Plasmodium falciparum [3], 42.4 nM; in the data set on Plasmodium falciparum [4], 39.5 nM.
On the same counts, the results for `Nc1ccc(-c2csc(NC(=O)CCCCCCC(=O)NO)n2)cc1` are 19.6 nM, 9.9 nM, 9.8 nM and 9.4 nM.
For `O=C(CCCCCCC(=O)Nc1nc(-c2ccsc2)cs1)NO` the same measures were 6.5 nM, 7.4 nM, 7.5 nM and 17 nM.
Regarding `O=C(CCCCCCC(=O)Nc1nc(-c2ccccc2)cs1)NO`, the IC50 came out at 16.7 nM in the data set on Plasmodium falciparum [1], 8.8 nM in the data set with Plasmodium falciparum [2], 11.8 nM in the data set with Plasmodium falciparum [3] and 13.4 nM in the data set with Plasmodium falciparum [4].
In the case of `Nc1cc(-c2csc(NC(=O)CCCCCCC(=O)NO)n2)ccc1F`, the IC50 with Plasmodium falciparum [1] came to 2.4 nM; with Plasmodium falciparum [2], 3.8 nM; in the data set on Plasmodium falciparum [3], 5.1 nM; with Plasmodium falciparum [4] it was 5 nM.
Take `CC(/C=C/C(=O)NO)=C\[C@@H](C)C(=O)c1ccc(N(C)C)cc1`: the inhibition result in data set [15] is “Active”.
